Screens (PubChem BioAssay)
Rows were chosen to be rich in hits. Some 4.3% of all compounds tested hit in one or more screens of this group.
Lipid droplet: inhibitors of hepatocyte lipid droplet formation, primary screen, imaging, high-throughput imaging, BODIPY stain. hit rate 0.4% among 240,000. AML12 mouse hepatocytes, oleate lipid droplets. AID 1656, 2009. inhibition, % at 6.5 µM;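 active = lipid droplet intensity inhibited by at least 50%, with more than 500 cells counted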
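material = mouse AML12 hepatocyte cell line, fixed after treatment | also added = 100 µM oleic acid challenge | doses = compound at 6.5 µM only | schedule = overnight exposure | technique = Image-based BODIPY and DAPI two-channel analysis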
SMARCA2 activ: SMARCA2 (BRM) function activators, primary screen, cell-based, luminescence, high throughput; MG213 cells, MMTV-luciferase reporter, dexamethasone, overnight; activation, % at 9.1 µM; hit rate 1% among 370,000; AID 652017, 2013; in the data active = activation above about 7.8%;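 note: 0% = vehicle wells and 100% = reference activator wells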
CR mimetic SO: reduction of superoxide in aged yeast, primary screen, HTS. S. cerevisiae aged cells, superoxide DHE fluorescence; hits give low values. superoxide response (% of plate mean), % at 10 µM. hit rate 0.18% among 330,000;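 active = superoxide response under a set limit, about three screen SD below normal, cut at about 65% in these data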;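 note: yeast aged for seven days with compound at 30 °C before DHE staining; 100% = average MFI of all compound-treated wells on the plate with controls excluded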
SR-BI HDL uptake: inhibitors of SR-BI mediated HDL lipid uptake, primary screen, ldlA[mSR-BI] cells, fluorescence, single point. inhibition, % at 12.5 µM. Scavenger receptor class B member 1 (Mus musculus), Q61009. hit rate 0.96% among 320,000. ldlA[mSR-BI] CHO cells, DiI-HDL uptake fluorescence, 3 h;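 active = mean replicate inhibition of at least 70% and a set share of replicates each scoring 70 or more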;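 note: 0% = median of neutral control wells and 100% = median of positive control wells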
SR-BI uptake up: activators of SR-BI mediated DiI-HDL uptake, primary screen, ldlA[mSR-BI] CHO cells, DiI fluorescence | 3 h; 100 = double the neutral-control signal | activation, % at 12.5 µM | hit rate 0.096% among 320,000 | AID 504775, 2011;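 active = mean replicate activation of at least 60% and every replicate at or above 60%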;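 note: 0% = median plate neutral-control signal and 100% = twice that signal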
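Test system: SR-BI-overexpressing, LDLR-lacking CHO cells; Also added: labelled HDL, 10 µg/mL; Measured by: bottom-read cell fluorescence after medium removal, ex 550/em 595 nm; Timing: 3 h uptake period with compound, 37 °C; Buffer or medium: F12, 0.5% BSA, 25 mM HEPES; Doses: single compound concentration, delivered by pin transfer.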
AHR activator: AHR activators, primary screen, cell-based, luminescence, luciferase reporter, human; hit rate 2.5% among 320,000; activation, % at 5 µM; AHR-responsive luciferase reporter cells; in the data active = activation above about 47%;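 note: 0% = vehicle wells and 100% = reference agonist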
Target sequence (P35869 whole entry, looked up): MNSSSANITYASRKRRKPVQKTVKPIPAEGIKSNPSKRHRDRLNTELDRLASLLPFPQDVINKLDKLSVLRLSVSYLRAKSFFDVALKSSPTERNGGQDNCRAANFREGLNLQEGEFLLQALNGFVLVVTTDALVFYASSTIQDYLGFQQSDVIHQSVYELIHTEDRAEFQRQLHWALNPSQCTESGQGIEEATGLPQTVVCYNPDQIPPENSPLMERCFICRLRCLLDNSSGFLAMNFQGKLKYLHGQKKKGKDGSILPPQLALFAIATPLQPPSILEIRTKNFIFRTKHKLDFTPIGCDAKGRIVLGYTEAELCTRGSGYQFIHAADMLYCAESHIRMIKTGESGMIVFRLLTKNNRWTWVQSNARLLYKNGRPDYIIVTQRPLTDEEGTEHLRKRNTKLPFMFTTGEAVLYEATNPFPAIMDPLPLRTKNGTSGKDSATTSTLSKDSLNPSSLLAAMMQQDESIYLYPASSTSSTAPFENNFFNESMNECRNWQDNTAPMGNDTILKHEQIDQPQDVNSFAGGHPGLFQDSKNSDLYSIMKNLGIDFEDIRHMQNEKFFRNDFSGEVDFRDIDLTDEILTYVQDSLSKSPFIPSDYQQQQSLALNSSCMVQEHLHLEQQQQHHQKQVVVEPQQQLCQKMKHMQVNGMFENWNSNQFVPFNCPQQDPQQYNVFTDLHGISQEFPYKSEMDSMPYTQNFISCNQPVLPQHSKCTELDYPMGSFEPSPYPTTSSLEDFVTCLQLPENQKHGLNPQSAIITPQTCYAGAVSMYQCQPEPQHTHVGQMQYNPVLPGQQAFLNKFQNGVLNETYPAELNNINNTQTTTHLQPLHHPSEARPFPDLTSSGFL
* hit, by the source's call.

CC(=O)CC[C@H]1CC[C@]2(CCCN(Cc3nccn3C)C2)O1 was read as SMARCA2 activ -1.
`Cc1ccc(C(=O)OCC(=O)Nc2nc(-c3ccccc3)cs2)cc1NC(=O)c1ccco1` gave Lipid droplet 1, SMARCA2 activ 0, CR mimetic SO 108, SR-BI HDL uptake 83*, SR-BI uptake up -83 and AHR activator 4.
Screening O=c1c2[nH]c3ccccc3c2ncn1CCN1CCOCC1 returned SMARCA2 activ -1, CR mimetic SO 102, SR-BI HDL uptake 1, SR-BI uptake up -1 and AHR activator 23.
Screening COc1ccc(C(=O)CSc2nnc(-c3n[nH]c4c3CCC4)n2N)cc1OC returned SMARCA2 activ 5.
Screening COc1cc(C(=O)Nc2ccc(C)cn2)ccc1OCC(=O)N1CCOCC1 returned SMARCA2 activ -1, CR mimetic SO 95, SR-BI HDL uptake 6, SR-BI uptake up -6 and AHR activator 0.
`C=CCN1C(=O)[C@@H](CC(=O)NCc2ccc(C)o2)[C@]2(C(=O)OC)CCCCC=C12` gave SMARCA2 activ 2.
For O=c1oc2cc(OCc3ccc(F)cc3F)ccc2cc1-c1ccc2ccccc2n1 the results were Lipid droplet -5, CR mimetic SO 94 and AHR activator 97*.
`CCCCNc1c(-c2ccc(SC3CCCCC3)cc2)nc2ccccn12` gave SMARCA2 activ 7.9*, CR mimetic SO 106, SR-BI HDL uptake 12, SR-BI uptake up -12 and AHR activator 9.
`COc1cc(-c2nc(-c3ccc(NC(=O)c4ccc5c(c4)OCO5)cc3)no2)cc(OC)c1OC` gave Lipid droplet -3, SMARCA2 activ 8.0*, CR mimetic SO 104, SR-BI HDL uptake 45, SR-BI uptake up -45 and AHR activator 0.
Screening CN1OC[C@@H]2CN(C(=O)c3ccc([N+](=O)[O-])cc3)[C@H](c3ccccc3Br)C[C@@H]21 returned SMARCA2 activ -6.
`COc1ccc(C(=O)n2nc(C)cc2Nc2ccccc2)cc1` gave Lipid droplet -3, SMARCA2 activ 4, CR mimetic SO 85, SR-BI HDL uptake 77*, SR-BI uptake up -77 and AHR activator 16.
`Cc1ccc(C)c(NC(=O)Nc2ccc3c(c2)OCO3)c1` gave Lipid droplet -19, SMARCA2 activ 1, CR mimetic SO 104, SR-BI HDL uptake 2, SR-BI uptake up -2 and AHR activator 64*.
`COc1ccc(CN2CCN(S(=O)(=O)c3ccccc3)CC2)c(OC)c1` gave Lipid droplet -8, SMARCA2 activ -4, CR mimetic SO 94, SR-BI HDL uptake 8, SR-BI uptake up -8 and AHR activator 52*.
For O=C(c1ccc(F)cc1)C1CCN(CCCn2c(=O)[nH]c3ccccc32)CC1 the results were SMARCA2 activ -1.
Screening CC(C)(C)OC(=O)NCc1cc2c(cc1/C=C/S(=O)(=O)NC1CCCC1)OCO2 returned SMARCA2 activ 0.
`O=C(Nc1c(-c2ccccc2)nc2ncccn12)c1ccccc1` gave SMARCA2 activ 0.
Screening CCOC(=O)c1c(-c2ccc(OC)cc2)csc1NC(=O)COc1ccc2c(C)cc(=O)oc2c1 returned Lipid droplet 11, SMARCA2 activ 2, CR mimetic SO 97, SR-BI HDL uptake 73*, SR-BI uptake up -73 and AHR activator 1.
`C/C(CC(=O)Nc1ccc(Cl)cc1Cl)=N\NC(N)=S` gave SMARCA2 activ -3, CR mimetic SO 107, SR-BI HDL uptake 65, SR-BI uptake up -65 and AHR activator 3.
O=C(N/N=C/c1cc2c(cc1[N+](=O)[O-])OCO2)c1cccnc1 was read as Lipid droplet -1, SMARCA2 activ -2, CR mimetic SO 105, SR-BI HDL uptake -53, SR-BI uptake up 53 and AHR activator 51*.
For Cc1cc(=O)[nH]c(/N=C(\N)Nc2ccc(SC(F)F)cc2)n1 the results were Lipid droplet 6, SMARCA2 activ -6, CR mimetic SO 92, SR-BI HDL uptake -9, SR-BI uptake up 9 and AHR activator 68*.
For O=C(Nc1ccc(-c2nc3ccccc3s2)cc1)C1=COCCO1 the results were Lipid droplet -4, SMARCA2 activ 3, CR mimetic SO 99, SR-BI HDL uptake 15, SR-BI uptake up -15 and AHR activator 50*.
Screening COC(=O)[C@]12C[C@H](CC(=O)NCCCN3CCCC3=O)C(=O)N(Cc3ccc(Cl)cc3Cl)C1=C[C@H](C(C)C)O[C@@H]2C1CC1 returned SMARCA2 activ -2.
Screening Cc1nnc(NC(=O)c2ccc(Br)cc2)s1 returned Lipid droplet 32, SMARCA2 activ 8, CR mimetic SO 103, SR-BI HDL uptake -12, SR-BI uptake up 12 and AHR activator -4.
`Fc1ccc(-n2nnc(-c3ccnc4ccccc34)n2)cc1` gave Lipid droplet 1, SMARCA2 activ 5, CR mimetic SO 101, SR-BI HDL uptake 7, SR-BI uptake up -7 and AHR activator 54*.
Screening COc1ccc2[nH]c3c(c2c1)CCN[C@]31C(=O)Nc2ccccc21 returned SMARCA2 activ -1.
Screening Nc1nc2nc(-c3ccccc3)cc(=O)n2[nH]1 returned Lipid droplet 3, SMARCA2 activ -1, CR mimetic SO 103, SR-BI HDL uptake -3, SR-BI uptake up 3 and AHR activator 2.
Screening Cc1cc(C)n(-c2ccc(C(=O)Nc3nc4ccccc4s3)cc2)n1 returned SMARCA2 activ 7, CR mimetic SO 116, SR-BI HDL uptake 70*, SR-BI uptake up -70 and AHR activator -8.
Screening Cc1ccc(N2C(=O)c3ccccc3C2=O)cc1 returned Lipid droplet 18, SMARCA2 activ -2, CR mimetic SO 118, SR-BI HDL uptake -10, SR-BI uptake up 10 and AHR activator 45.
`CCN(CC)c1ccc(NC(=O)c2ccc3c(c2)c(C)c(C)n3C)cc1` gave Lipid droplet 71*, SMARCA2 activ -4, CR mimetic SO 101, SR-BI HDL uptake 90*, SR-BI uptake up -90 and AHR activator -4.
